Laboratory results published in ChEMBL document CHEMBL1125843, “Electron-deficient isoalloxazines: model systems for disulfide prodrug formation” (J Med Chem, 1991).

How the values were obtained:
Type in all cases: ADME
[1] = General acid and general base rate constant (10e4kA-) required for the formation of m-nitrothiophenol disulfide.
In short: (§1)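 Isoalloxazine-catalyzed oxidation of m-nitrothiophenol to its disulfide was quantified by HPLC in phosphate buffer (0.08-0.4 M, pH 7-9) with ionic strength held at 0.4 M (KCl). Isoalloxazine stocks in dry methanol/dichloromethane were diluted into aqueous-methanolic reactions. At fixed pH, k_obs/[mNTP] was plotted against buffer base fraction. The slopes were then plotted against [AH]/[A−] to give k_AH (slope) and k_A− (intercept). Values are the mean of two determinations.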

[2] = […] rate constant (10e7kAH) required for the formation of m-nitrothiophenol disulfide.; in short: as §1
[3] = Spontaneous rate constant (10e6 ko) required for the formation of m-nitrothiophenol disulfide.; in short: as §1

| SMILES | kA- [1] | kAH [2] | k'o [3] |
| --- | --- | --- | --- |
| O=c1nc2n(-c3ccccc3)c3ccccc3nc-2c(=O)n1CCCCCCCCS | 0.1 M⁻¹ s⁻¹ | 6.8 M⁻¹ s⁻¹ | 3 M⁻¹ s⁻¹ |
| Cn1c2nc(=O)n(CCCCCCCCS)c(=O)c-2nc2ccc(C#N)cc21 | 2.3 M⁻¹ s⁻¹ | 131.7 M⁻¹ s⁻¹ | 4.6 M⁻¹ s⁻¹ |
